We go through 1 compound from ChEMBL document CHEMBL1158586, “Hypopigmentary action of dihydropyranocoumarin D2, a decursin derivative, as a MITF-degrading agent” (J Nat Prod, 2010).

Calls of active or inactive are those of the source. The calls are words filed in the database; no cut-off is given here.

The subject of assay [1] is Mel-Ab. Put plainly: Cytotoxicity against mouse Mel-Ab cells at 1 to 100 uM after 24 hrs by crystal violet assay. It counts as functional, cell-based. The method, boiled down: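 Mel-Ab (spontaneously immortalized mouse melanocytes; DMEM, 10% FBS, 100 nM TPA, 1 nM CT, 37 °C, 5% CO2) exposed 24 h to 1, 10, 50, 100 µM. Crystal violet staining (0.1% in 10% ethanol, 5 min, room temperature), four water rinses, dye extracted with 95% ethanol, absorbance read at 590 nm.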

Assay [2] relates to Mel-Ab. Kind of assay: Inhibition of melanin synthesis in mouse Mel-Ab cells assessed as reduction in melanin synthesis at 1 to 100 uM after 4 hrs by phase-contrast microscopy. It counts as functional, cell-based. The following applies: in the assay text read “4 days” for “4 hrs”. The method, boiled down:
(§1)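 Mel-Ab melanocytes in TPA/CT-supplemented DMEM given 1–100 µM for four days. Cells photographed under phase contrast. Pellets then dissolved in 1 N NaOH, 100 °C, 30 min, spun 16000g for 20 min, supernatant OD read at 400 nm. Mean ± SD of three replicate experiments, compared with untreated control.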

Assay [3] concerns Mel-Ab. Put plainly: Inhibition of melanin synthesis in mouse Mel-Ab cells assessed as in melanin content after 4 hrs by ELISA. The format is functional, cell-based. The following applies: in the assay text read “4 days” for “4 hrs”. The method, boiled down: as §1
Assay [4] has as its system Mel-Ab. Put plainly: Induction of ERK activity in 24 hrs serum starved mouse Mel-Ab cells at 50 uM by Western blot analysis. It counts as cell-based. The method, boiled down: (§2)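 Mel-Ab cells serum-starved 24 h, then given 50 µM for the indicated times up to 360 min. Whole-cell lysates run at 10 µg protein per lane by SDS-PAGE and blotted on PVDF. Probed with 1:1000 antibodies to phospho-ERK, phospho-Akt, MITF and tyrosinase; actin served as loading control.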
Background: Immunoblotting shows a protein as a band on a membrane.

The target of assay [5] is T1, Microphthalmia-associated transcription factor (Mus musculus) (UniProt Q08874).
T1 sequence (whole entry): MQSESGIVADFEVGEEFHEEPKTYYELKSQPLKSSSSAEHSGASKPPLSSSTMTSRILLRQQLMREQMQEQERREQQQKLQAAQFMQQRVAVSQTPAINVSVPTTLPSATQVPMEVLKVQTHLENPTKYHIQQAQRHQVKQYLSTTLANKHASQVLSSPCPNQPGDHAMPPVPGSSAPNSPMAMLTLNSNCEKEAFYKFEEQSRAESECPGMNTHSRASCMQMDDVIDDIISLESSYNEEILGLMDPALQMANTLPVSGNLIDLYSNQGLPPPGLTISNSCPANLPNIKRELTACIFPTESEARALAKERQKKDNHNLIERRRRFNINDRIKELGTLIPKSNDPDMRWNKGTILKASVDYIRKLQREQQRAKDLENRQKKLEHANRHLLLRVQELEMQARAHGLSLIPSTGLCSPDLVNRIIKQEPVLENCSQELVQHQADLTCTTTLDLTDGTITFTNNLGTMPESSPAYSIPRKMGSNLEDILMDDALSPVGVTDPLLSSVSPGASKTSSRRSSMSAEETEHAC
Put plainly: Down regulation of MITF activity in 24 hrs serum starved mouse Mel-Ab cells at 50 uM measured after 60 to 360 mins by Western blot analysis. The format is cell-based. The method, boiled down:
as §2

For assay [6], the system named is Mel-Ab. Kind of assay: Reduction of MITF level in 24 hrs serum starved mouse Mel-Ab cells at 50 uM measured after 24 to 72 mins by Western blot analysis. The format is functional. Conditions: in the assay text read “24 to 72 hrs” for “24 to 72 mins”. The method, boiled down:
(§3)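 Mel-Ab cells cultured 24–72 h with 50 µM. Whole-cell lysates (10 µg protein/lane) analysed by Western blot for MITF and tyrosinase, with actin as loading control.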

Assay [7] relates to Mel-Ab. Kind of assay: Reduction of tyrosinase protein level in 24 hrs serum starved mouse Mel-Ab cells at 50 uM measured after 24 to 72 mins by Western blot analysis. The format is functional. The following applies: in the assay text read “24 to 72 hrs” for “24 to 72 mins”. The procedure, abridged:
as §3

Assay [8] is described as follows: Inhibition of melanin synthesis in mouse Mel-Ab cells assessed as reduction in melanin synthesis at 50 uM after 4 hrs by phase-contrast microscopy in presence of PD-98059 ERK pathway inhibitor. The format is functional, cell-based. Conditions: in the assay text read “4 days” for “4 hrs”. The procedure, abridged:
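Mel-Ab cells pretreated 1 h with 20 µM PD98059, then cultured four days with 50 µM compound. Phase-contrast photography, then melanin read as OD 400 nm after dissolving pellets in 1 N NaOH at 100 °C. Triplicate determinations, mean ± SD.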

The test system of assay [9] is Mel-Ab. Put plainly: Reduction of MITF level in 24 hrs serum starved mouse Mel-Ab cells […] measured after 3 hrs followed by MG132 proteasome inhibitor for 1 hr by Western blot analysis. The format is functional. The method, boiled down: (§4)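 After serum starvation, Mel-Ab cells pretreated 1 h with 25 µg/mL cycloheximide, then 1 h with 25 µM MG132 and/or 100 µM chloroquine, then 3 h with 50 µM compound. MITF detected by Western blot of whole-cell lysates.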

Assay [10] deals with Mel-Ab. Kind of assay: Reduction of MITF level in 24 hrs serum starved mouse Mel-Ab cells […] measured after 3 hrs followed by chloroquine lysosomal proteolysis inhibitor for 1 hr by Western blot analysis. It counts as functional. The method, boiled down: as §4
Assay [11] concerns Mel-Ab. Kind of assay: Reduction of MITF level in 24 hrs serum starved mouse Mel-Ab cells at 25 ug/ml measured after 3 hrs followed by MG132/chloroquine for 1 hr by Western blot analysis. The format is functional. Conditions: 50 uM, in the assay text read “50 uM” for “25 ug/ml”. The procedure, abridged:
as §4

Assay [12] deals with Mel-Ab. Kind of assay: Induction of ERK activity in 24 hrs serum starved mouse Mel-Ab cells at 50 uM by Western blot analysis in presence of PD-98059. The format is cell-based.
The target in assay [13] is T2, Tyrosinase (Mus musculus) (UniProt P11344).
T2 sequence (whole entry): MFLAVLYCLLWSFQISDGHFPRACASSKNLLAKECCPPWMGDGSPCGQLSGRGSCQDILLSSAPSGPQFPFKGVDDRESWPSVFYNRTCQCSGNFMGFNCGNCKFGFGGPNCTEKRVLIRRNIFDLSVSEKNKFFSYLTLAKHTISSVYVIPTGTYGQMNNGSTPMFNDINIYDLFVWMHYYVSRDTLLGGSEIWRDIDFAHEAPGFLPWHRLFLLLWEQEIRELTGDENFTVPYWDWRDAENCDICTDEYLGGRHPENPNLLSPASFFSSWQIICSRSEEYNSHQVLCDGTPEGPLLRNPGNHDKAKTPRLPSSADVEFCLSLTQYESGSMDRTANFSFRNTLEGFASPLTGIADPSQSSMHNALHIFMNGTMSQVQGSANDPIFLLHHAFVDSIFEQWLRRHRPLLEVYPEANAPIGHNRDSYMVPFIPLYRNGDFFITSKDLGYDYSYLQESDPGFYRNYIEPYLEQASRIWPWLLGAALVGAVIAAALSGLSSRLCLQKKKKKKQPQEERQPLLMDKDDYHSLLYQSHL
Put plainly: Inhibition of tyrosinase activity in mouse Mel-Ab cells assessed as inhibition of melanogenesis at 1 to 100 uM by ELISA. (In general: ELISA stands for enzyme-linked immunosorbent assay.)

Assay [14] deals with Mel-Ab. Put plainly: Reduction of MITF level in 24 hrs serum starved mouse Mel-Ab cells at 50 uM measured after 3 hrs by Western blot analysis in presence of PD-98059.

With `CC1(C)Oc2cc3oc(=O)ccc3cc2C[C@@H]1OC(=O)/C=C/c1ccccc1`, the result (in the assay on Mel-Ab [1]; in [8]; in the assay on Mel-Ab [9]; with Mel-Ab [10]; with Mel-Ab [12]; in the assay on Mel-Ab [14]) was inactive. For the same compound, the result (in the assay with Mel-Ab [2]; in the assay with Mel-Ab [4]; in [5]; in the assay with Mel-Ab [6]; in the assay on Mel-Ab [7]; with Mel-Ab [11]) was Active. In [13], the outcome was Active. Further, in the assay on Mel-Ab [3], the Activity result is “Dose-dependent effect”.
